Measurements as given in ChEMBL document CHEMBL1155465, “"Viologen" dendrimers as antiviral agents: the effect of charge number and distance” (J Med Chem, 2010).
Converted amounts (≈) assume the structure as drawn. The source made the active and inactive calls. No cut-off for these calls is given here.

Experiments:
[1] = tested on: Human immunodeficiency virus 1; assay: Antiviral activity against HIV1 3B infected in human MT4 cells assessed as time-of-addition prolongation at 0.5 ug/ml after 31 hrs post infection by ELISA; format: functional
In short: (§1)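 Time-of-addition: MT-4 cells infected with HIV-1 IIIB at moi 0.5 for a 1 h adsorption, then plated at 45000 cells/well at 37 °C. Compound added at 0, 1, 2, 3, 4, 5, 6, 7, 8, 24 or 25 h post-infection. Supernatant p24 antigen measured by ELISA at 31 h post-infection.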

[2] = tested on: Human immunodeficiency virus 1; assay: Antiviral activity against HIV1 3B infected in human MT4 cells assessed as time-of-addition prolongation at 2 ug/ml after 31 hrs post infection by ELISA; format: functional; in short: as §1
[3] = tested on: Human immunodeficiency virus 1; assay: Antiviral activity against HIV1 NL4-3 infected in human A72 Jurkat cells assessed as inhibition of GFP expression after 48 hrs by flow cytometry; format: functional, organism-based; conditions: Human immunodeficiency virus 1, NL4-3, Jurkat
In short: (§2)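 Acutely infected A72 Jurkat cells. EC50 (μg/mL) is the concentration giving 50% inhibition of GFP expression relative to drug-free infection. CC50 is 50% reduction in cell viability. SI = CC50/EC50. Mean ± SD of ≥2 experiments.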

[4] = tested on: Human immunodeficiency virus 1; assay: Antiviral activity against HIV1 3B infected in human A72 Jurkat cells assessed as inhibition of GFP expression after 48 hrs by flow cytometry; format: functional, organism-based; conditions: Human immunodeficiency virus 1, 3B; in short: as §2
[5] = tested on: Human immunodeficiency virus; assay: Antiviral activity against AZT-resistant HIV infected in human A72 Jurkat cells assessed as inhibition of GFP expression after 48 hrs by flow cytometry; format: functional, organism-based; conditions: Human immunodeficiency virus 1, Jurkat; in short: as §2
[6] = tested on: Human immunodeficiency virus 2; assay: Antiviral activity against HIV2 ROD infected in human A72 Jurkat cells assessed as inhibition of GFP expression after 48 hrs by flow cytometry; format: functional, organism-based; conditions: Human immunodeficiency virus 2, ISOLATE ROD; in short: as §2
[7] = tested on: Human immunodeficiency virus; assay: Antiviral activity against HIV S056 infected in human A72 Jurkat cells assessed as inhibition of GFP expression after 48 hrs by flow cytometry; format: functional, organism-based; conditions: Human immunodeficiency virus 1, S056, Jurkat; in short: as §2
[8] = Cytotoxicity against human Jurkat A72 cells by MTT assay; format: cell-based; in short: as §2
[9] = tested on: Human immunodeficiency virus; assay: Antiviral activity against HIV S067 infected in human A72 Jurkat cells assessed as inhibition of GFP expression after 48 hrs by flow cytometry; format: functional, organism-based; conditions: Human immunodeficiency virus 1, S067, Jurkat; in short: as §2
[10] = tested on: Human immunodeficiency virus; assay: Antiviral activity against HIV S07 infected in human A72 Jurkat cells assessed as inhibition of GFP expression after 48 hrs by flow cytometry; format: functional, organism-based; conditions: Human immunodeficiency virus 1, S07, Jurkat; in short: as §2
[11] = Selectivity index, ratio of CC50 for human Jurkat A72 cells to EC50 for HIV1 3B; format: toxicity, cell-based; in short: as §2
[12] = tested on: Human immunodeficiency virus 1; assay: Antiviral activity against HIV1 NL4-3 pseudotyped with VSV-G envelope infected in human C8166 cells assessed as inhibition of GFP expression after 48 hrs by flow cytometry; format: functional, organism-based
In short: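 VSV-G-pseudotyped (env-deficient) GFP-encoding NL4.3 taken from transfection supernatant at 60 h and clarified at 450g for 10 min. Used to infect 3 × 10⁴ C8166 cells (RPMI 1640, 10% FCS) with graded compound concentrations. GFP expression read by flow cytometry 48 h post-infection, with the no-compound infection control set as 100%.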

[13] = tested on: Human immunodeficiency virus 1; assay: Antiviral activity against HIV1 3B infected in human MT4 cells after 5 days by MTT assay; format: functional, organism-based; conditions: Human immunodeficiency virus 1, 3B, MT4, 120 h
In short: (§3)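 MT-4 cells in RPMI 1640 with 10% heat-inactivated FCS, 2 mM L-glutamine, 0.1% bicarbonate and gentamicin, seeded at 6 × 10⁵ cells/mL final with virus or mock infection. Viability read by MTT after 5 days at 540 and 690 nm, using the median OD of three wells. CC50 is 50% loss of mock-infected OD540. EC50 is 50% inhibition of virus-induced CPE. SI = CC50/EC50. Mean ± SD of ≥2 experiments.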

[14] = tested on: Human immunodeficiency virus 2; assay: Antiviral activity against HIV2 ROD infected in human MT4 cells after 5 days by MTT assay; format: functional, organism-based; conditions: Human immunodeficiency virus 2, ISOLATE ROD, MT4, 120 h; in short: as §3
[15] = tested on: Human immunodeficiency virus 1; assay: Antiviral activity against HIV1 3B infected in human PBMC assessed as inhibition of viral p24 antigen production by ELISA; format: functional, organism-based; conditions: Human immunodeficiency virus 1, 3B
In short: (§4)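 PBMCs infected with HIV-1 IIIB and cultured with a range of compound concentrations. EC50 is 50% inhibition of supernatant p24 core antigen (ELISA) relative to drug-free culture. CC50 is 50% reduction in cell viability. SI = CC50/EC50. Mean ± SD of ≥2 experiments.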

[16] = tested on: Human immunodeficiency virus; assay: Antiviral activity against HIV SO6141 infected in human MT4 cells after 5 days by MTT assay; format: functional, organism-based; conditions: Human immunodeficiency virus 1, SO6141, MT4, 120 h; in short: as §3
[17] = tested on: Vesicular stomatitis virus; assay: Antiviral activity against VSV infected in human E6SM cell assessed as inhibition of virus-induced cytopathicity; format: functional, organism-based
[18] = tested on: Human immunodeficiency virus 1; assay: Antiviral activity against HIV1 3B infected in human MT4 cells assessed as time-of-addition prolongation at 100 ug/ml after 31 hrs post infection by ELISA; format: functional; in short: as §1
Sindbis virus = assay: Antiviral activity against Sindbis virus infected in african green monkey Vero cells assessed as inhibition of virus-induced cytopathicity; format: functional, organism-based
[19] = Selectivity index, ratio of CC50 for human MT4 cells to EC50 for HIV1 3B; format: toxicity, cell-based; conditions: read-out: Ratio CC50/EC50; in short: as §3
Human alphaherpesvirus 1 [20] = assay: Antiviral activity against TK-deficient acyclovir-resistant HSV1 KOS infected in human E6SM cell assessed as inhibition of virus-induced cytopathicity; format: functional, organism-based; conditions: Human alphaherpesvirus 1, KOS
[21] = Cytotoxicity against african green monkey Vero cells by MTT assay; format: cell-based; conditions: chlorocebus sabaeus
Reovirus sp. = assay: Antiviral activity against Reovirus infected in african green monkey Vero cells assessed as inhibition of virus-induced cytopathicity; format: functional, organism-based
[22] = Selectivity index, ratio of CC50 for human PBMC to EC50 for HIV1 3B; in short: as §4
[23] = tested on: Respiratory syncytial virus; assay: Antiviral activity against RSV infected in human HeLa cell assessed as inhibition of virus-induced cytopathicity; format: functional, organism-based
Human alphaherpesvirus 2 = assay: Antiviral activity against HSV2 G infected in human E6SM cell assessed as inhibition of virus-induced cytopathicity; format: functional, organism-based; conditions: Human alphaherpesvirus 2, strain G
[24] = Cytotoxicity against human MT4 cells after 5 days by MTT assay; format: cell-based; in short: as §3
[25] = Cytotoxicity against human E6SM cells by MTT assay; format: cell-based
Vaccinia virus = assay: Antiviral activity against Vaccina virus infected in human E6SM cell assessed as inhibition of virus-induced cytopathicity; format: functional, organism-based; conditions: Orthopoxvirus vaccinia
Human alphaherpesvirus 1 [26] = assay: Antiviral activity against HSV1 KOS infected in human E6SM cell assessed as inhibition of virus-induced cytopathicity; format: functional, organism-based; conditions: Human alphaherpesvirus 1, KOS
[27] = Cytotoxicity against human PBMC after 5 days by MTT assay; format: cell-based; in short: as §4
[28] = tested on: Vesicular stomatitis virus; assay: Antiviral activity against VSV infected in human HeLa cell assessed as inhibition of virus-induced cytopathicity; format: functional, organism-based
Human respirovirus 3 = assay: Antiviral activity against Parainfluenza virus 3 infected in african green monkey Vero cells assessed as inhibition of virus-induced cytopathicity; format: functional, organism-based; conditions: Human respirovirus 3, Vero
[29] = Cytotoxicity against human HeLa cells by MTT assay; format: cell-based
Punta Toro virus = assay: Antiviral activity against Punta Toro virus infected in african green monkey Vero cells assessed as inhibition of virus-induced cytopathicity; format: functional, organism-based
[30] = tested on: Simian immunodeficiency virus; assay: Antiviral activity against SIV MAC251 infected in human MT4 cells after 5 days by MTT assay; format: functional, organism-based; conditions: MAC251, MT4, 120 h; in short: as §3

Cc1cn([C@H]2C[C@H](N=[N+]=[N-])[C@@H](CO)O2)c(=O)[nH]c1=O [ZIDOVUDINE]
Time [1]: 5 h

Cc1ccnc2c1NC(=O)c1cccnc1N2C1CC1 [NEVIRAPINE]
Time [2]: 10 h
EC50 [3]: 0.008 µg/mL (≈ 0.03 µM)
EC50 [4]: 0.008 µg/mL (≈ 0.03 µM)
EC50 [5]: 0.005 µg/mL (≈ 0.0188 µM)
EC50 [6]: > 2 µg/mL
EC50 [7]: < 0.2 µg/mL
CC50 [8]: > 2 µg/mL
EC50 [9]: 0.016 µg/mL (≈ 0.0601 µM)
EC50 [10]: 0.012 µg/mL (≈ 0.0451 µM)
selectivity ratio [11]: > 250

c1cc(CN2CCCNCCNCCCNCC2)ccc1CN1CCCNCCNCCCNCC1
inhibition [12]: inactive

CC[n+]1ccc(-c2cc[n+](Cc3cc(Cc4ccc(-c5cc[n+](Cc6cc(C[n+]7ccc(-c8cc[n+](Cc9cc(C[n+]%10ccc(-c%11cc[n+](CC)cc%11)cc%10)cc(C[n+]%10ccc(-c%11cc[n+](CC)cc%11)cc%10)c9)cc8)cc7)cc(C[n+]7ccc(-c8cc[n+](Cc9cc(C[n+]%10ccc(-c%11cc[n+](CC)cc%11)cc%10)cc(C[n+]%10ccc(-c%11cc[n+](CC)cc%11)cc%10)c9)cc8)cc7)c6)cc5)cc4)cc(C[n+]4ccc(-c5cc[n+](CC)cc5)cc4)c3)cc2)cc1.F[P-](F)(F)(F)(F)F.F[P-](F)(F)(F)(F)F.F[P-](F)(F)(F)(F)F.F[P-](F)(F)(F)(F)F.F[P-](F)(F)(F)(F)F.F[P-](F)(F)(F)(F)F.F[P-](F)(F)(F)(F)F.F[P-](F)(F)(F)(F)F.F[P-](F)(F)(F)(F)F.F[P-](F)(F)(F)(F)F.F[P-](F)(F)(F)(F)F.F[P-](F)(F)(F)(F)F.F[P-](F)(F)(F)(F)F.F[P-](F)(F)(F)(F)F.F[P-](F)(F)(F)(F)F.F[P-](F)(F)(F)(F)F.F[P-](F)(F)(F)(F)F
inhibition [12]: Dose-dependent effect
EC50 [13]: 0.26 µM
EC50 [14]: > 19.7 µM
EC50 [3]: < 0.2 µg/mL
EC50 [15]: 1.62 µg/mL
EC50 [16]: ≥ 1.55 µM
EC50 [4]: 0.685 µg/mL
EC50 [5]: 5.9 µg/mL
EC50 [17]: > 50 µg/mL
Time [18]: 1 h
EC50 (Sindbis virus): > 50 µg/mL
selectivity ratio [19]: 75.8
EC50 (Human alphaherpesvirus 1 [20]): 10 µg/mL
MCC [21]: > 50 µg/mL
EC50 (Reovirus sp.): > 50 µg/mL
Ratio CC50/EC50 [22]: 2.5
EC50 [6]: 21.5 µg/mL
EC50 [23]: 50 µg/mL
EC50 (Human alphaherpesvirus 2): 10 µg/mL
CC50 at 120 h [24]: 19.7 µM
EC50 [7]: < 2 µg/mL
MCC [25]: > 50 µg/mL
EC50 (Vaccinia virus): > 50 µg/mL
EC50 (Human alphaherpesvirus 1 [26]): 2 µg/mL
CC50 at 120 h [27]: 4.04 µg/mL
CC50 [8]: 102 µg/mL
EC50 [28]: > 50 µg/mL
EC50 [9]: < 0.2 µg/mL
EC50 (Human respirovirus 3): > 50 µg/mL
MCC [29]: > 50 µg/mL
EC50 (Punta Toro virus): > 50 µg/mL
EC50 [10]: < 0.2 µg/mL
selectivity ratio ([11]; read-out: Ratio CC50/EC50): 149
EC50 [30]: 0.46 µM
